Experimental data from ChEMBL document CHEMBL2040715, “Discovery of a Potent HIV Integrase Inhibitor that Leads to a Prodrug with Significant anti-HIV Activity” (ACS Med Chem Lett, 2011).
pEC50, pIC50: −log10 of the molar value.

Key:
[1] = test system: Human immunodeficiency virus 1; assay: Antiviral activity against HIV1 infected in MAGI cells by beta-galactosidase reporter gene assay; assay type: functional, organism-based; settings: Human immunodeficiency virus 1, MAGI
How it was run: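 HIV-1 infection of MAGI cells, with raltegravir as the MOI-sensitive positive control validating each run. EC50 and EC90 were determined.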

Cytochrome P450 2C8 [2] = molecular target: T1, Cytochrome P450 2C8 (Homo sapiens, UniProt P10632); assay: Inhibition of CYP2C8 in human liver microsomes using amodiaquine as substrate incubated for 3 mins prior to NAPDH-addition measured after 30 mins by RP-HPLC analysis; assay type: ADME, Microsome
T1 sequence (P10632 whole entry): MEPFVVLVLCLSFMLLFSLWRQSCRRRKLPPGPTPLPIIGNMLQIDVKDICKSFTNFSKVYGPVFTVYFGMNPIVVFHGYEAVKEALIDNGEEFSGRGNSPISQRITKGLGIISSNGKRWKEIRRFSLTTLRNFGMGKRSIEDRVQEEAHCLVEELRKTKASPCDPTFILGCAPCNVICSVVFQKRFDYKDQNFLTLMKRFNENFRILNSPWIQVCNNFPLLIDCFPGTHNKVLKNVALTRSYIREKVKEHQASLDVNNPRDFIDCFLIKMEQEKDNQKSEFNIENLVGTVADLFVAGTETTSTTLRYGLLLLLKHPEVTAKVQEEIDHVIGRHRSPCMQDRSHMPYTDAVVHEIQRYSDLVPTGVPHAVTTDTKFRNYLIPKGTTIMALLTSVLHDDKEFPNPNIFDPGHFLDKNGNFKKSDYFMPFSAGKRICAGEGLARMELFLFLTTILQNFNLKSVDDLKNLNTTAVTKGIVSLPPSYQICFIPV
How it was run: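 CYP2C8 was assayed in pooled human liver microsomes at 0.4 mg/mL protein with amodiaquine as substrate (5 mM stock; 200 μM listed). Incubation was 30 min with varying inhibitor concentrations, and IC50 was obtained by kinetic analysis.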

Cytochrome P450 2C8 [3] = molecular target: T1, Cytochrome P450 2C8; assay: Activation of CYP2C8 in human liver microsomes incubated for 3 mins prior to NAPDH-addition measured after 30 mins by RP-HPLC analysis; assay type: ADME, Microsome; settings: 0.5 h
[4] = molecular target: T2, UDP-glucuronosyltransferase 1A4 (Homo sapiens, UniProt P22310); assay: Activity at UGT1A4 in human liver microsomes at 50 uM incubated for 3 mins prior to NADPH-addition measured up to 120 mins by HPLC/UV analysis; assay type: ADME, Microsome
T2 sequence (P22310 whole entry): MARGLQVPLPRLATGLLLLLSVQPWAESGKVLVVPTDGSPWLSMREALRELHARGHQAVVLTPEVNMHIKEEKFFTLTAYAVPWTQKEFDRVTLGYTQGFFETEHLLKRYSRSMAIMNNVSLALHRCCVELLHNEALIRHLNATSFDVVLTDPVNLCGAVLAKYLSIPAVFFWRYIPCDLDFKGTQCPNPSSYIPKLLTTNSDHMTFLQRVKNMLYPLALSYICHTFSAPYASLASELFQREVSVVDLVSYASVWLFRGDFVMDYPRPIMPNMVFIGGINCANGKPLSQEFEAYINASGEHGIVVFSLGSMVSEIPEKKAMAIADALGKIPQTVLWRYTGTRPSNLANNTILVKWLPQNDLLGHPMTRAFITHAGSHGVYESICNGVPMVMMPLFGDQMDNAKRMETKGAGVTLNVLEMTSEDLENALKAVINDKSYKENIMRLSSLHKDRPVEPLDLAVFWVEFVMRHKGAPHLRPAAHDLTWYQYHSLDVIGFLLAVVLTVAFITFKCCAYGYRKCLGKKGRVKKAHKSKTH

[5] = molecular target: T3, UDP-glucuronosyltransferase 2B7 (Homo sapiens, UniProt P16662); assay: Activity at UGT2B7 in human liver microsomes at 50 uM incubated for 3 mins prior to NADPH-addition measured up to 120 mins by HPLC/UV analysis; assay type: ADME, Microsome
T3 sequence (P16662 whole entry): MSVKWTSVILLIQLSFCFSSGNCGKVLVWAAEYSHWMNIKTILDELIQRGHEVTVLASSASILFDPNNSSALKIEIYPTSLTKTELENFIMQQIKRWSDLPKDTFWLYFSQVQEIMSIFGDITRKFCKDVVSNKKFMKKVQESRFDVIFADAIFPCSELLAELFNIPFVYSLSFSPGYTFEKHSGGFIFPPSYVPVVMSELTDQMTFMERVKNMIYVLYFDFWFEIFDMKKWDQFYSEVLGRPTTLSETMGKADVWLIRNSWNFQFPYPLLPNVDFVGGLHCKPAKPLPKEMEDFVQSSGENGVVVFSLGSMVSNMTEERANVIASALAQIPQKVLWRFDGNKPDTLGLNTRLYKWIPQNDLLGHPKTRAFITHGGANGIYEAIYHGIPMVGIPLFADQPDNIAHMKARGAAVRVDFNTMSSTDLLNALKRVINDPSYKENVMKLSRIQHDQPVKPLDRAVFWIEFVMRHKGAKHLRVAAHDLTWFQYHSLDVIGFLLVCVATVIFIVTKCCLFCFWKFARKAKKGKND

Cytochrome P450 2D6 = Cytochrome P450 2D6 (Homo sapiens, UniProt P10635); assay: Activation of CYP2D6 in human liver microsomes incubated for 3 mins prior to NAPDH-addition measured after 60 mins by RP-HPLC analysis; settings: 1 h
Cytochrome P450 2D6, sequence (P10635 whole entry): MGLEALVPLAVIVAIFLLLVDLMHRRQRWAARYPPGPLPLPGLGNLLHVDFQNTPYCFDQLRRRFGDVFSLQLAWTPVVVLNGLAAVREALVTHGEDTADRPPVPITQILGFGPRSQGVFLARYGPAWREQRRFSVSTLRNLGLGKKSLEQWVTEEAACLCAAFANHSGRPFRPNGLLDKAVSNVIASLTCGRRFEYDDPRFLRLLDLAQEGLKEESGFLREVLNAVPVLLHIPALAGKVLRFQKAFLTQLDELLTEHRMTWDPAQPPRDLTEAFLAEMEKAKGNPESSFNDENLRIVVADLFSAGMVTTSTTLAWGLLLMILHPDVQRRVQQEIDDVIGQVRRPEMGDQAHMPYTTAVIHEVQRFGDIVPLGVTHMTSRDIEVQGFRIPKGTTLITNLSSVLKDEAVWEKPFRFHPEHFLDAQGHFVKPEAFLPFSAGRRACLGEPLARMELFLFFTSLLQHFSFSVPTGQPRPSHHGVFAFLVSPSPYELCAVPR

**Q.** `O=C(O)/C(O)=C/C(=O)c1cc(Cc2ccc(F)cc2F)cn(Cc2ccccc2F)c1=O` was tested. Which pEC50 [1] did it give?
**A.** 6.30

**Q.** What about the pIC50 (Cytochrome P450 2C8 [2]) of the same compound?
**A.** < 4.19

**Q.** And the Activity (Cytochrome P450 2C8 [3])?
**A.** Not Active

**Q.** What about the Activity [4] of the same compound?
**A.** Not Active

**Q.** And the Activity [5]?
**A.** Not Active

**Q.** And the Activity (Cytochrome P450 2D6)?
**A.** Not Active
